Measured values published in publication PMC10836733 (Science Advances, 2024).
Substitutions are numbered along the chain they refer to. Each block holds one compound with its values, some of them ahead of it. Numbered stars: 1 amine (or outer) side, 2 acyl side, 3 side chain; on linkers, the order of the positions; unused ones are H or OH. Bridge positions count the residues as written; N and C are the ends. Square brackets hold non-standard residues; d marks the D form. Peptide text beside a SMILES is read from it. X1 = CC(=O)NC(C(=O)OC(C(C)C)C(N[*:1])C(=O)[*:2])C(O)C(C)C; PhLac = O=C(O)[CH](O)Cc1ccccc1; NMeT = CN[CH](C(=O)O)[CH](C)O; NMeA = CN[CH](C)C(=O)O; NMeDha = C=C(NC)C(=O)O

Experiments:
[1] = test system: zebrafish (Danio rerio) GPR39 (zfGPR39); experiment: FLIPR Ca2+ assay, HEK293T cells expressing zebrafish GPR39; format: cell-based
Procedure, shortened: (§1)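 HEK293T cells expressing mouse GPR39 H17A/H19A mutant or zebrafish GPR39, Fluo-8-loaded, read by FLIPR at room temperature (addition at 30 s, 150 s recording). Where Zn2+ used, cells preincubated with 4 μM Zn2+ in recording buffer for 5 min and it was kept with all compound concentrations. Responses normalized to 200 μM LCAS; n = 3 or 4.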

mouse GPR39 = molecular target: T1, mouse GPR39 (Mus musculus, UniProt Q5U431); experiment: FLIPR Ca2+ assay in HEK293T cells stably expressing mouse GPR39; format: cell-based; conditions: for GPR39 activation, presence or absence of 4 μM Zn2+: with or without 4 μM Zn2+
T1 sequence (Q5U431 1-456): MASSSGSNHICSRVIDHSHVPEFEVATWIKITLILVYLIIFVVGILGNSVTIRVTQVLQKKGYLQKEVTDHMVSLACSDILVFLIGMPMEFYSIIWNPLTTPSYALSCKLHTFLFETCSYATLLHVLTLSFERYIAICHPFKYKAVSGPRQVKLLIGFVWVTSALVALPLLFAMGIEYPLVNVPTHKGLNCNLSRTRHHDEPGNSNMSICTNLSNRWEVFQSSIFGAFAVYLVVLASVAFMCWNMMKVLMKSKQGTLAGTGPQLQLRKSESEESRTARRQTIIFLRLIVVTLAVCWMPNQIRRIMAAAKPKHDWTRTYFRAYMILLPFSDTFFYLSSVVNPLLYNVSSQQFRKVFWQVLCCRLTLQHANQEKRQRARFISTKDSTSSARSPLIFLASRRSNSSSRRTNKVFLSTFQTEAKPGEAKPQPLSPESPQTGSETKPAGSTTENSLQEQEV

GPR39 [2] = conditions: cited from earlier work
GHSR = GHSR (Homo sapiens, UniProt Q92847); experiment: FLIPR Ca2+ assay, GHSR expressed in HEK293T-Gα15-GCaMP6s cells; format: cell-based; conditions: for GHSR activation: 200 μM BAs; for Maximal efficacy at GHSR: normalized to 1 μM ghrelin
[3] = test system: mock-transfected HEK293T cells; experiment: Ca2+ response of mock-transfected HEK293T cells; format: cell-based, human; conditions: 200 μM
Procedure, shortened: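 Sham-transfected HEK293T cells loaded with Fluo-8 AM (2 μg/ml) in recording buffer for 25 min at room temperature, then 5 min in recording buffer. FLIPR read at room temperature every 1 s; 200 μM test compound or Zn2+ dispensed at 30 s, followed by 150 s recording.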

GPBAR1 = molecular target: T2, GPBAR1 (Homo sapiens, UniProt Q8TDU6); experiment: CRE luciferase reporter assay; format: cell-based
T2 sequence (Q8TDU6 1-330): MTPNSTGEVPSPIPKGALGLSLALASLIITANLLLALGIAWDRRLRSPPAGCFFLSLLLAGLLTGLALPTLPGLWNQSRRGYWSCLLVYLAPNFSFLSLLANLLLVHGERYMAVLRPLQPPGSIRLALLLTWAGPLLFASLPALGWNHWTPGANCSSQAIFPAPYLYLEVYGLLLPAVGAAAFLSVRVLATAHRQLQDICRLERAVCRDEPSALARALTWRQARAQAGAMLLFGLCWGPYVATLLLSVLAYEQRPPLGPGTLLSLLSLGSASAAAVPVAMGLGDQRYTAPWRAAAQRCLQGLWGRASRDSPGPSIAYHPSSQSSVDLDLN

pancreatic acinar cells [4] = experiment: Ca2+ imaging in freshly isolated pancreatic acinar cells; format: cell-based, mouse
H17A/H19A mutant GPR39 = molecular target: T3, H17A/H19A mutant GPR39 (Mus musculus, UniProt Q5U431, H17A/H19A); experiment: FLIPR Ca2+ assay, HEK293T cells expressing GPR39 H17A/H19A mutant; format: cell-based
T3 sequence (Q5U431 1-456 H17A/H19A): T1 sequence (Q5U431 1-456) with H17A, H19A
Procedure, shortened: as §1

G. Gallus GPR39 = experiment: FLIPR Ca2+ assay, HEK293T cells expressing chicken GPR39; format: cell-based, chicken (Gallus Gallus)
X. laevis GPR39 = experiment: FLIPR Ca2+ assay, HEK293T cells expressing frog GPR39; format: cell-based, frog (Xenopus laevis)
G. japonicus GPR39 = experiment: FLIPR Ca2+ assay, HEK293T cells expressing gecko GPR39; format: cell-based, gecko (Gekko japonicus)
GPR39 [5] = molecular target: T4, GPR39 (Homo sapiens, UniProt O43194); format: cell-based; conditions: 200 μM
T4 sequence (O43194 1-453): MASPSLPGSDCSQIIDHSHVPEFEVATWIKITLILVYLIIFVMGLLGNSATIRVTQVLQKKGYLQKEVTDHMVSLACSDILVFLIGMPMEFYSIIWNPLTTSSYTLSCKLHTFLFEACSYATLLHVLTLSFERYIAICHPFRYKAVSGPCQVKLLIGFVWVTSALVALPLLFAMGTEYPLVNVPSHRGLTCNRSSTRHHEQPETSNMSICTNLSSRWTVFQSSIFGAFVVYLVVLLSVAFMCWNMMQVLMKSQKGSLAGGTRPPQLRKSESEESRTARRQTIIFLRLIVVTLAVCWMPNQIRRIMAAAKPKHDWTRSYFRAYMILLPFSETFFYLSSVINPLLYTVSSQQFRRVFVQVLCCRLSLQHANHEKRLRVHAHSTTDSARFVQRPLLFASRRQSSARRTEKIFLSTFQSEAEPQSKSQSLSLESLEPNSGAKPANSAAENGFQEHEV
Procedure, shortened: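 HEK293T cells stably expressing Gα15 and GCaMP6s, on poly-D-lysine-coated plates, transiently transfected with human GPCR cDNAs. Test compound added by pipette at 200 μM; intracellular Ca2+ imaged by confocal microscopy.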

pancreatic acinar cells [6] = experiment: Acinar cell injury: PI uptake, LDH leakage, blebbing; format: cell-based, mouse; conditions: 4 hours
Procedure, shortened: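 Mouse acini (WT, Gpr39−/−, Gpbar1−/−) digested with 1 mg/ml collagenase IV, collected on 150-μm nylon cloth, and suspended in Hepes-buffered DMEM/F12 with 1 mg/ml BSA. Exposed to test compound at 37°C for 4 h. LDH in supernatant measured by kit, expressed as % of total LDH (0.5% Triton X-100 lysate). PI uptake: acini resuspended in 2 μg/ml PI, fluorescence ex 536/em 617 nm, normalized to vehicle.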

pancreatic acinar cells [7] = experiment: Amylase release from isolated pancreatic acini; format: cell-based, mouse; conditions: 500 μM LCAS, 500 μM TLCAS, 1 nM caerulein
Procedure, shortened: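 Mouse acini (WT, Gpr39−/−, Gpbar1−/−) isolated and held as for the LDH assay, then exposed to test compound at 37°C for 30 min. Amylase activity measured in supernatant. Vehicle leakage subtracted as basal; net release expressed as % of total activity (0.5% Triton X-100 lysate). One-way ANOVA with Tukey posttest versus WT.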

[8] = WT mice, LCAS 500 μM, TLCAS 500 μM, caerulein 100 nM

Sequence of GHSR (Q92847 whole entry): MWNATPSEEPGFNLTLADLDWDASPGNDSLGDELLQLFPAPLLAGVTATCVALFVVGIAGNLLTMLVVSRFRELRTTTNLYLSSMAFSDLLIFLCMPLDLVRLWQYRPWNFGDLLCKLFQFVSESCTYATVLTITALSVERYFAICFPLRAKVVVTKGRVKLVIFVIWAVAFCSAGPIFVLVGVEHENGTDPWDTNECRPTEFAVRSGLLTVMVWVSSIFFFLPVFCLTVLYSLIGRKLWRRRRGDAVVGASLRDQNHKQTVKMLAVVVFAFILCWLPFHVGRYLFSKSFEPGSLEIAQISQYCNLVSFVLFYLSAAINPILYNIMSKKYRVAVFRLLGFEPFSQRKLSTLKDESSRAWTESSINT

Compound: 5b-cholestanpentol
zfGPR39 activation [1]: minimal effects
GPR39 activation, presence or absence of 4 μM Zn2+ (mouse GPR39): robustly activated

Compound: CCCCCC1OC1C/C=C\C/C=C\C/C=C\CCCC(=O)O (racemic) [14(15)-EET, (±)14(15)-epoxy-5Z,8Z,11Z-eicosatrienoic acid]
GPR39 blockade (report) (GPR39 [2]): blocked

Compound: CCCCC[C@H](O)/C=C/C=C\C/C=C\C/C=C\CCCC(=O)O [15(S)-HETE, 15S-hydroxy-5Z,8Z,11Z,13E-eicosatetraenoic acid]
GPR39 activation (report) (GPR39 [2]): GPR39 activation

Compound: C[C@H](CCC(=O)O)[C@H]1CC[C@H]2[C@@H]3[C@H](O)C[C@@H]4C[C@H](O)CC[C@]4(C)[C@H]3CC[C@]12C [CDCA, chenodeoxycholic acid]
GHSR activation (GHSR): activated
Maximal efficacy at GHSR (GHSR): comparable to ghrelin
Ca2+ elevation in mock-transfected cells [3]: nonspecific Ca^2+ elevations

Compound: C[C@H](CCC(=O)O)[C@H]1CC[C@H]2[C@@H]3CC[C@@H]4C[C@H](O)CC[C@]4(C)[C@H]3C[C@H](O)[C@]12C [DCA, deoxycholic acid]
Effect on GHSR activation by ghrelin (GHSR; 10 μM BA): did not potentiate or attenuate
GHSR activation (GHSR): activated
Maximal efficacy at GHSR (GHSR): comparable to ghrelin
GPBAR1 activation (GPBAR1): potent agonists
Ca2+ elevation in mock-transfected cells [3]: nonspecific Ca^2+ elevations

Compound: CC[C@H]1[C@@H](O)[C@@H]2[C@H](C[C@H](O)[C@]3(C)[C@@H]([C@H](C)C[C@H](C)C(=O)O)CC[C@@H]23)[C@@]2(C)CC[C@@H](O)C[C@@H]12 [INT-777]
Ca2+ elevation in acinar cells by GPBAR1 ligands and agonist (pancreatic acinar cells [4]): not observed

Compound: COc1ccc(Cn2c(CCc3ccccc3)nnc2[C@@H](Cc2c[nH]c3ccccc23)NC(=O)CN)cc1 [JMV-2959, JMV2959]
Effect on Ca2+ mobilization induced by LCA in GHSR-expressing cells (GHSR; 10 μM JMV2959, LCA 200 μM): moderately but not fully inhibited

Compound: C=C1C(=O)NC(C)C(=O)N(C)C(C)C(=O)NC(C(OC(=O)C(NC(C)=O)C(O)C(C)C)C(C)C)C(=O)N(C)C(C(C)OC)C(=O)OC(C)C(NC(C)=O)C(=O)OC(Cc2ccccc2)C(=O)N1C (stereo not drawn) [YM254890] (Ac-T[PhLac][NMeDha]A[NMeA][X1][NMeT](Me); ester 1-C; configuration not given here)
Effect on Ca2+ elevation induced by TLCAS in acinar cells (pancreatic acinar cells [4]; 10 μM YM254890 for 10 min, 500 μM TLCAS): eliminated

Compound: Caerulein
Effect of Gpr39 knockout on induced PI uptake and LDH leakage (pancreatic acinar cells [6]; Gpr39 knockout): did not affect
LDH release from isolated acinar cells (pancreatic acinar cells [6]; [8]): increased LDH release
PI uptake into isolated acinar cells (pancreatic acinar cells [6]; [8]): increased PI uptake
Effect of deleting Gpbar1 on induced amylase discharge (pancreatic acinar cells [7]): did not alter

Continued, in another order:

Effect on GHSR activation by ghrelin (GHSR; 1 μM LCA): no effect
Effect on GHSR activation by ghrelin (GHSR; 10 μM BA): attenuated the effect of ghrelin
GHSR activation (GHSR): activated
Sensitivity at GHSR (GHSR; compared with UDCA, DCA, and CDCA): relatively higher sensitivity
Maximal efficacy at GHSR (GHSR): lower efficacy
Enhancement of GPR39 activation by Zn2+ (mouse GPR39; 4 μM BA): enhanced
Compound: C[C@H](CCC(=O)O)[C@H]1CC[C@H]2[C@@H]3CC[C@@H]4C[C@H](O)CC[C@]4(C)[C@H]3CC[C@]12C [LCA, lithocholic acid]

Effect on GHSR activation by ghrelin (GHSR; 10 μM BA): did not potentiate or attenuate
GHSR activation (GHSR): activated
Maximal efficacy at GHSR (GHSR): comparable to ghrelin
Compound: C[C@H](CCC(=O)O)[C@H]1CC[C@H]2[C@@H]3[C@@H](O)C[C@@H]4C[C@H](O)CC[C@]4(C)[C@H]3CC[C@]12C [UDCA, ursodeoxycholic acid]

Effect of H17A/H19A mutations on Zn2+-induced Ca2+ elevation (H17A/H19A mutant GPR39): abolished
Zn2+ concentration that notably shifts GPR39 activation by LCAS (mouse GPR39): above 1 μM
Effect of Zn2+ on GPR39-mediated calcium response to TLCAS (mouse GPR39; 4 μM Zn2+, leftward shift of the dose-response curve): potentiated
Ca2+ response of GPR39-transfected HEK293T cells (GPR39 [5]): exhibited Ca^2+ responses
Compound: [Zn+2] [Zn^2+]
zfGPR39 activation [1]: little response
Response of chicken GPR39 (G. Gallus GPR39): strong dose-dependent responses
Response of frog GPR39 (X. laevis GPR39): strong dose-dependent responses
Ca2+ response of mock-transfected HEK293T cells [3]: responded to neither
Response of gecko GPR39 (G. japonicus GPR39): strong dose-dependent responses

GPR39 activation, presence or absence of 4 μM Zn2+ (mouse GPR39): could not activate GPR39
Compound: CC(C)CCC[C@@H](C)[C@H]1CC[C@H]2[C@@H]3CC=C4C[C@@H](OS(=O)(=O)O)CC[C@]4(C)[C@H]3CC[C@]12C [cholesterol-S, cholesterol 3-sulfate]

GPR39 activation, presence or absence of 4 μM Zn2+ (mouse GPR39): could not activate GPR39
Compound: CC(C)CCC[C@@H](C)[C@H]1CC[C@H]2[C@@H]3CC=C4C[C@@H](O)CC[C@]4(C)[C@H]3CC[C@]12C [cholesterol]
